One block for each compound: values may come before it.
Legend:
HeLa cells = assay: MMS and TMZ potentiation / HeLa cell viability assay; format: cell-based, human; settings: for IC50: Homo sapiens, read-out: 50% reduction in cell viability as a single agent; for IC50 / concentration of optimal synergy with MMS and TMZ: 24 h; for potentiation of cytotoxic effects of MMS and TMZ / concentration of optimal synergy with MMS and TMZ: MMS 0.4 mM or TMZ 1 mM
Summary of the method: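 HeLa cells in DMEM with 10% FBS, seeded at 6K/well and left overnight to attach. Medium was then replaced with fresh medium holding serial dilutions of test compound (5–30 µM), with or without MMS (0.4 mM) or TMZ (1 mM), for 24 h. Viability was read by CellTiter Glo luminescence after 30 min at room temperature, as percent of DMSO control, normalized to 100% per alkylating agent without compound.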

APE1-DNA complex = APE1-DNA complex (Homo sapiens, UniProt P27695); assay: electrophoretic mobility shift assay; format: binding; settings: protein pre-treated with 30 µM inhibitor
Sequence of APE1-DNA complex (P27695 whole entry, one chain of several): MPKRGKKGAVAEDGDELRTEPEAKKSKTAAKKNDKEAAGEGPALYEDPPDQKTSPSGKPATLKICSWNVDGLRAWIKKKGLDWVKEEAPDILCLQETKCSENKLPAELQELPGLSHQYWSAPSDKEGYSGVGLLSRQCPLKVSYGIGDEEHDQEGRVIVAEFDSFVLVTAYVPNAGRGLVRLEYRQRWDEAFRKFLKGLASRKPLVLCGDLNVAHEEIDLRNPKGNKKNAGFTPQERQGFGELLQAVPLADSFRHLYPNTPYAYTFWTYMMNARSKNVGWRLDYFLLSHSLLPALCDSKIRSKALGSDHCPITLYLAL
Summary of the method: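 Recombinant wild-type APE1 (10 ng, ~28 nM) was preincubated 10 min on ice with test compound (1, 3, 10, 30, 100 µM) or 1% DMSO. 32P AP-DNA (100 fmol, 10 nM) was added for 5 min on ice. Complex and free DNA were separated on native 8% PAGE (2 h, 120 V); percent DNA bound was read by phosphorimager.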

[1] = target: total AP site incision activity of HeLa whole cell extract (APE1) (Homo sapiens, UniProt P27695); assay: HeLa whole cell extract incision assay; format: biochemical; settings: for inhibition at 100 µM: read-out: inhibition of the incision activity of HeLa extracts
Sequence of total AP site incision activity of HeLa whole cell extract (APE1) (P27695 whole entry): as the sequence (P27695 whole entry, one chain of several) above

APE1 [2] = target: T1, APE1 (Homo sapiens, UniProt P27695); assay: enzyme kinetic studies of APE1 incision; format: biochemical; settings: for KM increase: 5, 10 or 20 µM inhibitor; for mode of inhibition: Lineweaver-Burk analysis; for kcat decrease: only at the high inhibitor concentration
T1 sequence (P27695 whole entry): as the sequence (P27695 whole entry, one chain of several) above

Caco-2 permeability = format: in vitro ADME; settings: human, Caco-2, pH 7.4
[3] = in vivo PK analysis, IP administration; settings: IP 30 mg/kg, CD1 mice, 24 hour observation
CYP3A4 = CYP3A4 (Homo sapiens, UniProt P08684); assay: CYP3A4 inhibition; format: in vitro ADME
Sequence of CYP3A4 (P08684 whole entry, species assumed): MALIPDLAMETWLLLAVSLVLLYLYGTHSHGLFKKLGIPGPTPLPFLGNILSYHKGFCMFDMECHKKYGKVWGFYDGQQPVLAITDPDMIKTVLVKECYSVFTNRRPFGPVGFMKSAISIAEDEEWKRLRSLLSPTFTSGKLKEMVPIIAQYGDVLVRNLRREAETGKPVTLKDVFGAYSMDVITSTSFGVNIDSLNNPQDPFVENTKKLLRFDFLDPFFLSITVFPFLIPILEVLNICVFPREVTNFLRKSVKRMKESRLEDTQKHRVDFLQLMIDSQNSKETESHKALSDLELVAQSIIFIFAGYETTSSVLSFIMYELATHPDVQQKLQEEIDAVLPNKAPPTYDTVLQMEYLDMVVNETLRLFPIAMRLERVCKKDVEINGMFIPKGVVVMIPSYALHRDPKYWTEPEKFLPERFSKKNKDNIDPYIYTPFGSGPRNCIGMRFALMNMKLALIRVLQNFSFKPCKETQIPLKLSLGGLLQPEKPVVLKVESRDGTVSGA

APE1 [4] = target: T1, APE1; assay: fluorescence-based qHTS assay of APE1 endonuclease activity; format: biochemical; settings: for less activity than the corresponding amide analog (4): relative to 4

- inhibition at 100 µM [1]: ~100%
Compound: CC(=O)Nc1sc2c(c1-c1nc3ccccc3s1)CCNC2 [Compound 4]

- activity against APE1 in the qHTS assay, in words (APE1 [4]): significant loss of activity
Compound: CC(=O)Nc1sc2c(c1-c1nc3ccccc3s1)CCN(C(=O)OC(C)(C)C)C2 [Compound 5]

- activity against APE1 in the qHTS assay, in words (APE1 [4]): significant loss of activity
Compound: CC(=O)Nc1sc2c(c1-c1nc3ccccc3s1)CCN(C(C)=O)C2 [Compound 8]

- activity against APE1 in the qHTS assay, in words (APE1 [4]): greatly diminished activity
Compound: CC(=O)Nc1sc2c(c1-c1cc3ccccc3s1)CCNC2 [Compound 15]

- activity against APE1 in the qHTS assay, in words (APE1 [4]): inactive
Compound: CC(C)(C)C(=O)Nc1sc2c(c1-c1nc3ccccc3s1)CCNC2 [Compound 26]

- activity against APE1 in the qHTS assay, in words (APE1 [4]): inactive
Compound: O=C(CCc1ccccc1)Nc1sc2c(c1-c1nc3ccccc3s1)CCNC2 [Compound 30]

- activity against APE1 in the qHTS assay, in words (APE1 [4]): complete loss of activity
Compound: COC(=O)c1sc2c(c1-c1nc3ccccc3s1)CCNC2 [Compound 41]

- activity against APE1 in the qHTS assay, in words (APE1 [4]): complete loss of activity
Compound: O=C(O)c1sc2c(c1-c1nc3ccccc3s1)CCNC2 [Compound 42]

- activity against APE1 in the qHTS assay, in words (APE1 [4]): modest activity
- less activity than the corresponding amide analog (4) (APE1 [4]): approximately 8 fold
Compound: Cc1noc(Nc2sc3c(c2-c2nc4ccccc4s2)CCNC3)n1 [Compound 46]

- activity against APE1 in the qHTS assay, in words (APE1 [4]): only modest efficacy
Compound: CC(=O)Nc1sc2c(c1-c1nc3ccccc3s1)CNCC2 [Compound 53]

- inhibition at 100 µM [1]: ~100%
Compound: CC(=O)Nc1sc2c(c1-c1nc3ccccc3s1)CCN(C(C)C)CC2 [Compound 55]

Continued, compound first:

Compound: CC(=O)Nc1sc2c(c1-c1nc3ccccc3s1)CCN(C(C)C)C2 [Compound 3, N-(3-(benzo[d]thiazol-2-yl)-6-isopropyl-4,5,6,7-tetrahydrothieno[2,3-c]pyridin-2-yl)acetamide]
- IC50 (HeLa cells): ~15 µM
- potentiation of cytotoxic effects of MMS and TMZ (HeLa cells): greatly potentiated
- concentration of optimal synergy with MMS and TMZ (HeLa cells): 5 to 10 µM
- APE1-DNA binary complex (APE1-DNA complex): essentially absent
- inhibition at 100 µM [1]: ~100%
- KM increase (APE1 [2]): ≤ 4 fold
- mode of inhibition (APE1 [2]): competitive inhibitors
- kcat decrease (APE1 [2]): less than 6 fold
- Papp (Caco-2 permeability): 500 ×10⁻⁶ cm/s
- tolerability [3]: well tolerated by the animals, with no adverse effects noted
- CYP3A4 (inh. @ 10 µM) (CYP3A4): 53%

Compound: CC(=O)Nc1sc2c(c1-c1ccco1)CCNC2 [Compound 13]
- activity against APE1 in the qHTS assay, in words (APE1 [4]): greatly diminished activity

Compound: CC(=O)Nc1sc2c(c1-c1cccs1)CCNC2 [Compound 14]
- activity against APE1 in the qHTS assay, in words (APE1 [4]): greatly diminished activity

Compound: CC(=O)Nc1sc2c(c1-c1cc3ccccc3o1)CCNC2 [Compound 17]
- activity against APE1 in the qHTS assay, in words (APE1 [4]): greatly diminished activity

Compound: CC(=O)Nc1sc2c(c1-c1ncco1)CCNC2 [Compound 19]
- activity against APE1 in the qHTS assay, in words (APE1 [4]): greatly diminished activity

Compound: CC(=O)Nc1sc2c(c1-c1nccs1)CCNC2 [Compound 20]
- activity against APE1 in the qHTS assay, in words (APE1 [4]): greatly diminished activity

Compound: CC(=O)Nc1sc2c(c1-c1nc3ccccc3o1)CCN(C(C)C)C2 [Compound 23]
- loss in activity (APE1 [4]; relative to lead compound 3): 10 fold

Compound: CC(=O)Nc1sc2c(c1-c1nc(-c3ccccc3)cs1)CCN(C(C)C)C2 [Compound 24]
- activity against APE1 in the qHTS assay, in words (APE1 [4]): activity comparable to the lead compound

Compound: Cc1nnc(-c2sc3c(c2-c2nc4ccccc4s2)CCNC3)o1 [Compound 43]
- activity against APE1 in the qHTS assay, in words (APE1 [4]): completely inactive

Compound: Cc1noc(-c2sc3c(c2-c2nc4ccccc4s2)CCNC3)n1 [Compound 44]
- activity against APE1 in the qHTS assay, in words (APE1 [4]): completely inactive

Compound: Cc1nnc(Nc2sc3c(c2-c2nc4ccccc4s2)CCNC3)o1 [Compound 45]
- activity against APE1 in the qHTS assay, in words (APE1 [4]): modest activity
- less activity than the corresponding amide analog (4) (APE1 [4]): approximately 8 fold

Compound: CC(=O)Nc1sc2c(c1-c1nc3ccccc3s1)CCOC2 [Compound 47]
- activity against APE1 in the qHTS assay, in words (APE1 [4]): still active against APE1, albeit only at the highest concentration

Compound: CC(=O)Nc1sc2c(c1-c1nc3ccccc3s1)CCSC2 [Compound 48]
- activity against APE1 in the qHTS assay, in words (APE1 [4]): still active against APE1, albeit only at the highest concentration

Compound: CC(=O)Nc1sc2cnccc2c1-c1nc2ccccc2s1 [Compound 50]
- activity against APE1 in the qHTS assay, in words (APE1 [4]): completely inactive

Compound: CC(=O)Nc1sc2c(c1-c1nc3ccccc3s1)CNC2 [Compound 52, N-(3-(benzo[d]thiazol-2-yl)-5,6-dihydro-4H-thieno[2,3-c]pyrrol-2-yl)acetamide]
- IC50 (HeLa cells): ~30 µM
- potentiation of cytotoxic effects of MMS and TMZ (HeLa cells): greatly potentiated
- concentration of optimal synergy with MMS and TMZ (HeLa cells): 10 to 15 µM
- IC50 (APE1 [4]): 3.1 µM
- APE1-DNA binary complex (APE1-DNA complex): essentially absent
- inhibition of HeLa whole cell extract AP site incision ([1]; 10 µM inhibitor): almost complete inhibition
- inhibition at 100 µM [1]: ~100%
- KM increase (APE1 [2]): up to 10 fold
- mode of inhibition (APE1 [2]): competitive inhibitors
- kcat decrease (APE1 [2]): less than 6 fold
- Papp (Caco-2 permeability): 680 ×10⁻⁶ cm/s
- tolerability [3]: well tolerated by the animals, with no adverse effects noted
